We go through one molecule from ChEMBL document CHEMBL5230177, “Inactivation of myostatin by photooxygenation using functionalized d-peptides” (RSC Med Chem, 2023).

Data set [1] has as its system chymotrypsin (Bos taurus). Put plainly: Stability of the compound assessed as chymotrypsin (bovine pancreas)-mediated drug degradation at 100 uM measured after 3 hrs by MALDI-TOF-MS analysis.
The target of data set [2] is T1, Growth/differentiation factor 8 (Homo sapiens, UniProt O14793).
T1 sequence (O14793 whole entry): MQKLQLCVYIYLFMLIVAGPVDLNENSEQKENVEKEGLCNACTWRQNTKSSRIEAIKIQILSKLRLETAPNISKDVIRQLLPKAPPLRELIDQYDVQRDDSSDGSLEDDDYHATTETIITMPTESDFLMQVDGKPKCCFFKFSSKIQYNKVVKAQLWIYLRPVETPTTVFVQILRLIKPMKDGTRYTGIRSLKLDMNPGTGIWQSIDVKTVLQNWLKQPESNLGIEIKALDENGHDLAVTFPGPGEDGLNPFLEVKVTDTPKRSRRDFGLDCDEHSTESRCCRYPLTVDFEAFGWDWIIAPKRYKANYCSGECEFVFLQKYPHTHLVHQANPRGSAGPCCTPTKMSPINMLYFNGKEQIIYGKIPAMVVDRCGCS
In words: Photo-oxygenation mediated inactivation of human recombinant Myostatin expressed in Escherichia coli cells photoirradiated for 30 mins using LED followed by incubation with luciferase reporter transfected HEK293 cells for 4 hrs by luciferase reporter gene assay. In short, it runs like this: (§1)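 Myostatin (1 μM in 10 mM phosphate, pH 7.4, with or without peptide) diluted in serum-free DMEM to 0.6 nM, irradiated at 730 nm for 30 min, then added to HEK293 cells. Cells were transfected 24 h with SBE-luc2P reporter plus TK-Renilla control, then held 8 h in serum/phenol red-free DMEM. Exposure 4 h, PBS wash, dual-luciferase read-out. Triplicate, mean ± s.d. (n = 3), Tukey's test.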

Data set [3] addresses Growth/differentiation factor 8 (Homo sapiens) (UniProt O14793). Put plainly: Inactivation of human recombinant Myostatin expressed in Escherichia coli cells at 3 nM incubated with luciferase reporter transfected HEK293 cells for 4 hrs by luciferase reporter gene assay. In general terms: In a reporter assay the amount or activity of a reporter protein is the signal.
For the next data set, the system named is trypsin (Sus scrofa). Put plainly: Stability of the compound assessed as trypsin (porcine pancreas)-mediated drug degradation at 100 uM measured after 3 hrs by MALDI-TOF-MS analysis.
Data set [4] concerns the target Amyloid-beta precursor protein (Homo sapiens) (UniProt P05067). Put plainly: Photo-oxygenation of human Amyloid beta (1 to 42) assessed as oxygen adduct formation at 3 uM measured after photoirradiation for 30 mins using LED by MALDI-TOF-MS analysis. In a few lines:
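Aβ1-42 formed in situ from isopeptide stock (250 μM in 0.1% TFA, ultracentrifuged), diluted to 20 μM in 10 mM phosphate, pH 7.4. Functionalized peptide (final 3 μM) or methylene blue (final 1 μM) added. Irradiated with 730 nm LED (14 mW, 3–5 cm) at room temperature. Reduced with 50 mM DTT (37 °C, 0.5 h), Lys-C digested (1/20 w/w, 37 °C, 2.5 h), desalted, analysed by MALDI-TOF MS.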

Data set [5] has as its target Growth/differentiation factor 8 (Homo sapiens) (UniProt O14793). In words: Photo-oxygenation of human recombinant Myostatin expressed in Escherichia coli cells assessed as oxygen adduct formation in myostatin peak fragment 79-90 at 3 uM measured after photoirradiation for 30 mins using LED by MALDI-TOF-MS analysis. In short, it runs like this: (§2)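 Myostatin stock (8 μM in 1 mM HCl) diluted to 1 μM in 10 mM phosphate, pH 7.4. Functionalized peptide (final 3 μM) or methylene blue (final 1 μM) added. Irradiated 30 min with 730 nm LED (14 mW) at room temperature. Then 50 mM DTT reduction (37 °C, 0.5 h), Lys-C digestion (1/20 w/w, 37 °C, 2.5 h), ZipTip desalting, MALDI-TOF MS of fragments.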

Data set [6] has the same target. In words: Photo-oxygenation mediated inactivation of human recombinant Myostatin expressed in Escherichia coli cells assessed as residual activity at 3 nM photoirradiated for 30 mins using LED followed by incubation with luciferase reporter transfected HEK293 cells for 4 hrs by luciferase reporter gene assay. Particulars: time 4.5 hrs. In short, it runs like this:
as §1

Data set [7] shares this target. Put plainly: Photo-oxygenation of human recombinant Myostatin expressed in Escherichia coli cells assessed as oxygen adduct formation in myostatin peak fragment 55-78 at 3 uM measured after photoirradiation for 30 mins using LED by MALDI-TOF-MS analysis. In short, it runs like this: as §2
The next data set has as its system HEK293. Put plainly: Phototoxicity against human HEK293 cells assessed as reduction in cell viability at 3 uM photoirradiated for 30 mins using LED followed by incubation with compound for 24 hrs by WST-1 assay. It counts as toxicity, cell-based. Particulars: hek293, 24.5 h, time 1470 min. In short, it runs like this:
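HEK293 cells grown in DMEM with 10% FBS and non-essential amino acids at 37 °C, 5% CO2, seeded 2.0×10^4 cells/well. After 48 h, medium switched to serum- and phenol red-free DMEM containing 3 μM peptide or methylene blue. Cells irradiated with LED (λmax 730 nm, 30 min), then incubated 24 h. Viability read by WST-1; Student's t-test.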
(In general: Tetrazolium dyes change colour on reduction, which living cells bring about.)

For data set [8], the target named is Growth/differentiation factor 8 (Homo sapiens) (UniProt O14793). Put plainly: Photo-oxygenation of human recombinant Myostatin expressed in Escherichia coli cells assessed as oxygen adduct formation in myostatin peak fragment 40-54 at 3 uM measured after photoirradiation for 30 mins using LED by MALDI-TOF-MS analysis. In a few lines:
as §2

The source made the active and inactive calls. The calls are words filed in the database; no cut-off is given here.

Chain of Amyloid-beta precursor protein (Homo sapiens) (P05067 whole entry): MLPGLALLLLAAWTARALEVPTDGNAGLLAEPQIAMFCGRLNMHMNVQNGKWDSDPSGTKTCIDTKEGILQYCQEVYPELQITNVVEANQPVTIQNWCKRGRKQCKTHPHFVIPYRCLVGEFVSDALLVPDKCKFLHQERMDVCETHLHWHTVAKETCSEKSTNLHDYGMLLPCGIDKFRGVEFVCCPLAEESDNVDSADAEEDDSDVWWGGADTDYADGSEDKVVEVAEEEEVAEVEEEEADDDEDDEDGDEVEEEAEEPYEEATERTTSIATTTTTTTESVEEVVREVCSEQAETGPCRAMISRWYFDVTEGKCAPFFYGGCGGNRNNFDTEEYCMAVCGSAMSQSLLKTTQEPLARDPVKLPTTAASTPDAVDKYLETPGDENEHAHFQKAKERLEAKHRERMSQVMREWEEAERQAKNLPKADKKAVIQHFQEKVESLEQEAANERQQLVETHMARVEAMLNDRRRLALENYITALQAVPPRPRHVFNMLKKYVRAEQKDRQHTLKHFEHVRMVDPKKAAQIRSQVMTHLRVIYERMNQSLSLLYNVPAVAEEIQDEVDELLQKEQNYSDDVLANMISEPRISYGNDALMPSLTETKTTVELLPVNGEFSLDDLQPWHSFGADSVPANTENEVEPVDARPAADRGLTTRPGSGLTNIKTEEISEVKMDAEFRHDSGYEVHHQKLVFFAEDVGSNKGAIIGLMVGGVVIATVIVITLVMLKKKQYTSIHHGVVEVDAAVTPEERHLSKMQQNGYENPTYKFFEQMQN

The IC50 is the concentration at which inhibition is half-maximal. In the case of `CC[C@@H](C)[C@@H](NC(=O)[C@@H](CCCNC(=N)N)NC(=O)[C@@H](CCc1ccccc1)NC(=O)[C@H](NC(=O)[C@@H](CCCCN)NC(=O)[C@H](NC(=O)[C@@H](CCCNC(=N)N)NC(=O)[C@H](NC(=O)[C@@H](Cc1ccc2ccccc2c1)NC(=O)[C@@H](CCCNC(=N)N)NC(=O)[C@@H](CCCCN)NC(=O)[C@H](NC(=O)[C@@H](CCCNC(=N)N)NC(=O)[C@@H](CC(C)C)NC(=O)CCc1cn(CCN2CCCc3cc(/C=C/C4=C(Br)C(/C=C/c5cc6c7c(c5)CCCN7CCC6)=[O+][B-](F)(C(F)(F)F)O4)ccc32)nn1)C1CCCCC1)[C@H](C)CC)C1CCCCC1)[C@H](C)CC)C(=O)N[C@H](Cc1ccc(O)cc1)C(=O)N[C@H](CCc1ccccc1)C(N)=O` (stereo not given in full), the Stability entry (in data set [1]; in the data set on trypsin (Sus scrofa)) was “Stable” each time. Besides, in data set [2], the IC50 stood at 0.89 nM. Besides, in [3], the inhibition entry was “inactive”. The result in [4] and in data set [8] was inactive. In addition, the result in [5] and in data set [7] was Active. The Activity was 41% in data set [6] and “Non-Toxic” in the data set with HEK293.
